Key:
Type in all cases: functional, cell-based
HeLa = assay: Antiproliferative activity against human HeLa cells after 48 hrs by sulforhodamine B assay
Outline: (§1)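 Cells grown in DMEM with 10% FBS at 37 °C under 5% CO2. Plated cells were allowed 24 h before drug, then exposed continuously for 48 h at 0.01, 0.1, 1, 10 and 100 μM. Monolayers were fixed with cold 10% TCA for 1 h at 4 °C and stained with 0.057% SRB in 1% acetic acid for 30 min. Bound dye was read at 510 nm. IC50 is the 50% growth-inhibitory concentration, using time-zero and control readings.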

MDA-MB-231 = assay: Antiproliferative activity against human MDA-MB-231 cells after 48 hrs by sulforhodamine B assay; conditions: MDA-MB-231, 48 h; outline: as §1
A549 = assay: Antiproliferative activity against human A549 cells after 48 hrs by sulforhodamine B assay; conditions: A549, 48 h; outline: as §1
MIA PaCa-2 = assay: Antiproliferative activity against human MIAPaCa2 cells after 48 hrs by sulforhodamine B assay; conditions: MIA PaCa-2, 48 h; outline: as §1

Row | Compound | IC50 (HeLa) [µM] | IC50 (MDA-MB-231) [µM] | IC50 (A549) [µM] | IC50 (MIA PaCa-2) [µM]
1 | COc1cc(OC)c2sc(-c3ccc(N/C=C\C(=O)c4ccc(OC)c(O)c4)cc3)nc2c1 | 12.1 | 7.61 | 10.6 | 11.6
2 | COc1ccc2nc(-c3ccc(N/C=C\C(=O)c4cc(OC)c(OC)c(OC)c4)cc3)sc2c1 | 14.1 | 19.6 | 12.1 | 31.1
3 | COc1ccc2nc(-c3ccc(N/C=C\C(=O)c4cc(OC)c(OC)c([N+](=O)[O-])c4)c(C)c3)sc2c1 | 12.1 | 5.05 | 22.1 | 12
4 | COc1ccc2nc(-c3ccc(N/C=C\C(=O)c4cc(OC)c(OC)c(OC)c4Br)c(C)c3)sc2c1 | 13.4 | 9.4 | 6.4 | 23.4
5 | COc1cc(OC)c2sc(-c3ccc(N/C=C\C(=O)c4cc(OC)c(OC)c(OC)c4)cc3)nc2c1 | 17.8 | 15.8 | 21.8 | 26.8
6 | COc1cc(OC)c2sc(-c3ccc(N/C=C\C(=O)c4ccc(OC)c(O)c4)c(C)c3)nc2c1 | 16.1 | 3.1 | 14.3 | 22.1
7 | COc1cc(OC)c2sc(-c3ccc(N/C=C\C(=O)c4cc(OC)c(OC)c(OC)c4)c(C)c3)nc2c1 | 16.4 | 13.8 | 14.4 | 17
8 | COc1ccc(C(=O)/C=C\Nc2ccc(-c3nc4cc(OC)c(OC)c(OC)c4s3)cc2)cc1O | 14.1 | 18.1 | 23 | 32.8
9 | COc1ccc(C(=O)/C=C\Nc2ccc(-c3nc4cc(OC)c(OC)c(OC)c4s3)cc2)cc1[N+](=O)[O-] | 11.4 | 17.1 | 21.2 | 15.9
10 | COc1cc(OC)c2sc(-c3ccc(N/C=C\C(=O)c4cc(OC)c(OC)c([N+](=O)[O-])c4)cc3)nc2c1 | 19 | 3.06 | 13 | 12.7
11 | COc1ccc2nc(-c3ccc(N/C=C\C(=O)c4ccc(OC)c(O)c4)c(C)c3)sc2c1 | 12 | 14 | 18 | 17
12 | COc1ccc(C(=O)/C=C\Nc2ccc(-c3nc4cc(OC)c(OC)c(OC)c4s3)cc2C)cc1[N+](=O)[O-] | 13.4 | 12.4 | 9.1 | 23.4
13 | COc1ccc2nc(-c3ccc(N/C=C\C(=O)c4cc(OC)c(OC)c([N+](=O)[O-])c4)cc3)sc2c1 | 16.1 | 7.61 | 21.6 | 25.6
14 | COc1ccc(C(=O)/C=C\Nc2ccc(-c3nc4cc(OC)c(OC)c(OC)c4s3)cc2C)cc1O | 11.4 | 12.4 | 15.4 | 15.4
15 | COc1ccc2nc(-c3ccc(N/C=C\C(=O)c4ccc(OC)c([N+](=O)[O-])c4)cc3)sc2c1 | 17.6 | 17.6 | 13.6 | 23.6
16 | COc1cc(OC)c2sc(-c3ccc(N/C=C\C(=O)c4ccc(OC)c([N+](=O)[O-])c4)cc3)nc2c1 | 12.9 | 12.9 | 5.8 | 2.9
17 | COc1cc(OC)c2sc(-c3ccc(N/C=C\C(=O)c4ccc(OC)c(F)c4)c(C)c3)nc2c1 | 14.7 | 13.3 | 15.3 | 16.3
18 | COc1cc(C(=O)/C=C\Nc2ccc(-c3nc4cc(OC)c(OC)c(OC)c4s3)cc2C)c(Br)c(OC)c1OC | 14.3 | 7.3 | 10.3 | 24.3
19 | COc1cc(OC)c2sc(-c3ccc(N/C=C\C(=O)c4cc(OC)c(OC)c(OC)c4Br)c(C)c3)nc2c1 | 14.7 | 17.3 | 14 | 16
20 | COc1cc(C(=O)/C=C\Nc2ccc(-c3nc4cc(OC)c(OC)c(OC)c4s3)cc2C)cc([N+](=O)[O-])c1OC | 13.1 | 12.8 | 17.4 | 22
21 | COc1ccc2nc(-c3ccc(N/C=C\C(=O)c4ccc(OC)c([N+](=O)[O-])c4)c(C)c3)sc2c1 | 17.6 | 17.6 | 13.6 | 23.6
22 | COc1ccc2nc(-c3ccc(N/C=C\C(=O)c4cc(OC)c(OC)c(OC)c4)c(C)c3)sc2c1 | 16.1 | 17 | 11.1 | 10

Further compounds by falling IC50 (HeLa), results first:

Row | IC50 (HeLa) [µM] | IC50 (MDA-MB-231) [µM] | IC50 (A549) [µM] | IC50 (MIA PaCa-2) [µM] | Compound
23 | 11.4 | 7.4 | 15.4 | 10.4 | COc1cc(OC)c2sc(-c3ccc(N/C=C\C(=O)c4cc(OC)c(OC)c([N+](=O)[O-])c4)c(C)c3)nc2c1
24 | 11.1 | 12.9 | 23.3 | 22.8 | COc1cc(C(=O)/C=C\Nc2ccc(-c3nc4cc(OC)c(OC)c(OC)c4s3)cc2C)cc(OC)c1OC
25 | 10.3 | 16.1 | 12 | 19 | COc1cc(OC)c2sc(-c3ccc(N/C=C\C(=O)c4cc(OC)c(OC)c(OC)c4Br)cc3)nc2c1
26 | 9.39 | 10.8 | 12.1 | 13.9 | COc1cc(OC)c2sc(-c3ccc(N/C=C\C(=O)c4ccc(OC)c([N+](=O)[O-])c4)c(C)c3)nc2c1
27 | 8.02 | 11.1 | 6 | 14.7 | COc1ccc2nc(-c3ccc(N/C=C\C(=O)c4cc(OC)c(OC)c(OC)c4Br)cc3)sc2c1
28 | 7.8 | 9.8 | 11.8 | 15.8 | COc1cc(C(=O)/C=C\Nc2ccc(-c3nc4cc(OC)c(OC)c(OC)c4s3)cc2)cc([N+](=O)[O-])c1OC
29 | 7.3 | 16.5 | 15.5 | 19.4 | COc1ccc(C(=O)/C=C\Nc2ccc(-c3nc4cc(OC)c(OC)c(OC)c4s3)cc2)cc1F
30 | 7.3 | 6.7 | 5.3 | 4.3 | COc1cc(OC)c2sc(-c3ccc(N/C=C\C(=O)c4ccc(OC)c(F)c4)cc3)nc2c1
31 | 6.9 | 18.9 | 12.8 | 21.9 | COc1ccc2nc(-c3ccc(N/C=C\C(=O)c4ccc(OC)c(O)c4)cc3)sc2c1
32 | 6.6 | 15.6 | 13.6 | 23.2 | COc1cc(C(=O)/C=C\Nc2ccc(-c3nc4cc(OC)c(OC)c(OC)c4s3)cc2)c(Br)c(OC)c1OC
33 | 5.3 | 16.5 | 15.5 | 29.1 | COc1cc(C(=O)/C=C\Nc2ccc(-c3nc4cc(OC)c(OC)c(OC)c4s3)cc2)cc(OC)c1OC
34 | 1.2 | 2.9 | 1.69 | 1.8 | COc1ccc(C(=O)/C=C\Nc2ccc(-c3nc4cc(OC)c(OC)c(OC)c4s3)cc2C)cc1F

Reference: ChEMBL document CHEMBL4261486, “2-Arylaminobenzothiazole-arylpropenone conjugates as tubulin polymerization inhibitors” (Medchemcomm, 2017)
